In ChEMBL document CHEMBL1158762, “Antineoplastic agents. 534. isolation and structure of sansevistatins 1 and 2 from the African Sansevieria ehrenbergii” (2005):
Converted amounts (≈) assume the structure as drawn. The source made the active and inactive calls. No cut-off for these calls is given here.

Experiments:
Cryptococcus neoformans [1] = experiment: Antimicrobial activity against Cryptococcus neoformans ATCC 90112 by broth micro dilution assay; format: functional
Candida albicans [2] = experiment: Antimicrobial activity against Candida albicans ATCC 90028 by broth micro dilution assay; format: functional
Streptococcus pneumoniae [3] = experiment: Antimicrobial activity against Streptococcus pneumoniae ATCC 6303 at 64 ug/mL by broth micro dilution assay; format: functional, organism-based
Micrococcus luteus [4] = experiment: Antimicrobial activity against Micrococcus luteus presque Isle 456 at 64 ug/mL by broth micro dilution assay; format: functional, organism-based
Staphylococcus aureus = experiment: Antimicrobial activity against Staphylococcus aureus at 64 ug/mL by broth micro dilution assay; format: functional, organism-based
Enterococcus faecalis = experiment: Antimicrobial activity against Enterococcus faecalis at 64 ug/mL by broth micro dilution assay; format: functional, organism-based
Escherichia coli = experiment: Antimicrobial activity against Escherichia coli at 64 ug/mL by broth micro dilution assay; format: functional, organism-based
Enterobacter cloacae = experiment: Antimicrobial activity against Enterobacter cloacae at 64 ug/mL by broth micro dilution assay; format: functional, organism-based
[5] = system: Stenotrophomonas maltophilia; experiment: Antimicrobial activity against Stenotrophomonas maltophilia at 64 ug/mL by broth micro dilution assay; format: functional, organism-based
Neisseria gonorrhoeae = experiment: Antimicrobial activity against Neisseria gonorrhoeae at 64 ug/mL by broth micro dilution assay; format: functional, organism-based
P388 = experiment: Growth inhibition of mouse P388 cells after 48 hrs; format: functional; details: P388, 48 h, read-out: ED50 (the source's name)
Summary of the method: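 Murine P388 leukemia cells were preincubated 24 h in Fisher medium with 10% horse serum, then exposed to serial compound dilutions for 48 h. Cells were counted on an electronic particle counter, and ED50 for growth inhibition was calculated from the counts.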

BXPC-3 = experiment: Growth inhibition of humanBxPC3 cells after 48 hrs; format: functional; details: Homo sapiens, BXPC-3, 48 h
Summary of the method: (§1)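 NCI sulforhodamine B assay. Cells in RPMI1640 with 5% fetal bovine serum were seeded and incubated 24 h, then exposed to serial dilutions for 48 h. Plates were TCA-fixed, SRB-stained and read for optical density. GI50 is the concentration giving 50% reduction in net protein increase, calculated from OD data.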

MCF7 = experiment: Growth inhibition of human MCF7 cells after 48 hrs; format: functional; details: MCF7, 48 h; summary of the method: as §1
SF-268 = experiment: Growth inhibition of human SF268 cells after 48 hrs; format: functional; details: SF-268, 48 h; summary of the method: as §1
NCI-H460 = experiment: Growth inhibition of human NCI-H460 cells after 48 hrs; format: functional; details: NCI-H460, 48 h; summary of the method: as §1
KM-20L2 = experiment: Growth inhibition of human KM20L2 cells after 48 hrs; format: functional; details: KM-20L2, 48 h; summary of the method: as §1
DU-145 = experiment: Growth inhibition of human DU145 cells after 48 hrs; format: functional; details: DU-145, 48 h; summary of the method: as §1
Streptococcus pneumoniae [6] = experiment: Antimicrobial activity against Streptococcus pneumoniae ATCC 6303 by broth micro dilution assay; format: functional
Micrococcus luteus [7] = experiment: Antimicrobial activity against Micrococcus luteus presque Isle 456 by broth micro dilution assay; format: functional
Summary of the method: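 NCCLS broth microdilution. Compounds reconstituted in a small volume of sterile DMSO and diluted in the appropriate medium immediately before testing. MIC read as the lowest concentration giving no visible growth (optically clear). Assays repeated on separate days.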

Cryptococcus neoformans [8] = experiment: Antimicrobial activity against Cryptococcus neoformans ATCC 90112 at 64 ug/mL by broth micro dilution assay; format: functional, organism-based
Candida albicans [9] = experiment: Antimicrobial activity against Candida albicans ATCC 90028 at 64 ug/mL by broth micro dilution assay; format: functional, organism-based

Compound | MIC (Cryptococcus neoformans [1]) [µg/mL] | MIC (Candida albicans [2]) [µg/mL] | Activity (Streptococcus pneumoniae [3]) | Activity (Micrococcus luteus [4]) | Activity (Staphylococcus aureus) | Activity (Enterococcus faecalis) | Activity (Escherichia coli) | Activity (Enterobacter cloacae) | Activity [5] | Activity (Neisseria gonorrhoeae) | EC50 (P388) [µg/mL] | GI50 (BXPC-3) [µg/mL] | GI50 (MCF7) [µg/mL] | GI50 (SF-268) [µg/mL] | GI50 (NCI-H460) [µg/mL] | GI50 (KM-20L2) [µg/mL] | GI50 (DU-145) [µg/mL] | MIC (Streptococcus pneumoniae [6]) [µg/mL] | other results
C[C@@H]1CC[C@@]2(OC1)O[C@H]1C[C@H]3[C@@H]4CC=C5C[C@@H](O[C@@H]6O[C@H](CO)[C@@H](O[C@@H]7OC[C@@H](O)[C@H](O)[C@H]7O)[C@H](O)[C@H]6O[C@@H]6O[C@@H](C)[C@H](O)[C@@H](O)[C@H]6O)CC[C@]5(C)[C@H]4CC[C@]3(C)[C@H]1[C@@H]2C | 2 (≈ 2.34 µM) | 4 (≈ 4.68 µM) | inactive | inactive | inactive | inactive | inactive | inactive | inactive | inactive | 2.6 (≈ 3.04 µM) | 1.7 (≈ 1.99 µM) | 1.4 (≈ 1.64 µM) | 1.3 (≈ 1.52 µM) | 1.2 (≈ 1.4 µM) | 0.5 (≈ 0.585 µM) | 1.1 (≈ 1.29 µM) |  | 
C[C@@H]1CC[C@@]2(OC1)O[C@H]1C[C@H]3[C@@H]4CC=C5C[C@@H](O[C@@H]6O[C@H](CO)[C@@H](O[C@@H]7O[C@@H](C)[C@H](O)[C@@H](O)[C@H]7O)[C@H](O)[C@H]6O[C@@H]6O[C@@H](C)[C@H](O)[C@@H](O)[C@H]6O)CC[C@]5(C)[C@H]4CC[C@]3(C)[C@H]1[C@@H]2C [DIOSCIN] | 1 (≈ 1.15 µM) | 2 (≈ 2.3 µM) |  |  | inactive | inactive | inactive | inactive | inactive | inactive | 1.5 (≈ 1.73 µM) | 1.1 (≈ 1.27 µM) | 1.6 (≈ 1.84 µM) | 1.2 (≈ 1.38 µM) | 1.6 (≈ 1.84 µM) | 1.6 (≈ 1.84 µM) | 1.6 (≈ 1.84 µM) | 32 (≈ 36.8 µM) | MIC (Micrococcus luteus [7]): 4 µg/mL (≈ 4.6 µM)
C[C@@H]1CC[C@@]2(OC1)O[C@H]1C[C@H]3[C@@H]4CC=C5C[C@@H](O)CC[C@]5(C)[C@H]4CC[C@]3(C)[C@H]1[C@@H]2C [DISOGENIN] |  |  | inactive |  | inactive | inactive | inactive | inactive | inactive | inactive | 4.3 (≈ 10.4 µM) | > 10 | > 10 | > 10 | > 10 | > 10 | 8.5 (≈ 20.5 µM) |  | MIC (Micrococcus luteus [7]): 32 µg/mL (≈ 77.2 µM); Activity (Cryptococcus neoformans [8]): inactive; Activity (Candida albicans [9]): inactive
C[C@@H]1CC[C@@]2(OC1)O[C@H]1C[C@H]3[C@@H]4CC=C5C[C@@H](O[C@@H]6O[C@H](CO)[C@@H](O)[C@H](O)[C@H]6O[C@@H]6O[C@@H](C)[C@H](O)[C@@H](O)[C@H]6O)CC[C@]5(C)[C@H]4CC[C@]3(C)[C@H]1[C@@H]2C [OPHIOPOGONIN C] | 1 (≈ 1.38 µM) | 2 (≈ 2.77 µM) |  | inactive | inactive | inactive | inactive | inactive | inactive | inactive | 1.5 (≈ 2.07 µM) | 1.8 (≈ 2.49 µM) | 2 (≈ 2.77 µM) | 1.8 (≈ 2.49 µM) | 1.8 (≈ 2.49 µM) | 1.7 (≈ 2.35 µM) | 1.6 (≈ 2.21 µM) | 16 (≈ 22.1 µM) | 
C[C@@H]1CC[C@@]2(OC1)O[C@H]1C[C@H]3[C@@H]4[C@H](O)C=C5C[C@@H](O[C@@H]6O[C@H](CO)[C@@H](O)[C@H](O)[C@H]6O[C@@H]6O[C@@H](C)[C@H](O)[C@@H](O)[C@H]6O)CC[C@]5(C)[C@H]4CC[C@]3(C)[C@H]1[C@@H]2C [SANSEVIERIN A] | 64 (≈ 86.6 µM) | 64 (≈ 86.6 µM) | inactive | inactive | inactive | inactive | inactive | inactive | inactive | inactive | > 10 | > 10 | > 10 | > 10 | > 10 | > 10 | > 10 |  | 
C=C1CC[C@@]2(OC1)O[C@H]1C[C@H]3[C@@H]4CC=C5C[C@@H](O[C@@H]6O[C@H](CO)[C@@H](O[C@@H]7O[C@@H](C)[C@H](O)[C@@H](O)[C@H]7O)[C@H](O)[C@H]6O[C@@H]6O[C@@H](C)[C@H](O)[C@@H](O)[C@H]6O)CC[C@]5(C)[C@H]4CC[C@]3(C)[C@H]1[C@@H]2C [SANSEVISTATIN 1] | 1 (≈ 1.15 µM) | 2 (≈ 2.31 µM) | inactive | inactive | inactive | inactive | inactive | inactive | inactive | inactive | 1.6 (≈ 1.85 µM) | 1.1 (≈ 1.27 µM) | 1.1 (≈ 1.27 µM) | 1.3 (≈ 1.5 µM) | 0.43 (≈ 0.496 µM) | 0.47 (≈ 0.542 µM) | 1 (≈ 1.15 µM) |  | 
C[C@@H]1CC[C@@]2(OC1)O[C@H]1C[C@H]3[C@@H]4CC=C5C[C@@H](O[C@@H]6O[C@H](CO)[C@@H](O[C@@H]7OC[C@H](O)[C@H](O)[C@H]7O)[C@H](O)[C@H]6O[C@@H]6O[C@@H](C)[C@H](O)[C@@H](O)[C@H]6O)CC[C@]5(C)[C@H]4CC[C@]3(C)[C@H]1[C@@H]2C [SANSEVISTATIN 2] | 1 (≈ 1.17 µM) |  |  | inactive | inactive | inactive | inactive | inactive | inactive | inactive | 1.7 (≈ 1.99 µM) | 0.93 (≈ 1.09 µM) | 0.62 (≈ 0.725 µM) | 0.68 (≈ 0.795 µM) | 0.26 (≈ 0.304 µM) | 0.22 (≈ 0.257 µM) | 0.42 (≈ 0.491 µM) | 32 (≈ 37.4 µM) | Activity (Candida albicans [9]): inactive
